Source: ChEMBL document CHEMBL4196142, “Efficacy of Apigenin and Miltefosine Combination Therapy against Experimental Cutaneous Leishmaniasis” (J Nat Prod, 2018)
Activity calls are given as the source filed them. The rule behind the calls is not given here.

Columns and labels:
[1] = test system: Leishmania amazonensis; test: Antileishmanial activity against stationary-phase Leishmania amazonensis MHOM/BR/75/LTB0016 promastigotes infected in human THP1-derived macrophages at test compound to miltefosine ratio of 4:1 by serial dilution based light microscopic method; format: functional, organism-based
[2] = test system: Leishmania amazonensis; test: Synergistic antileishmanial activity against stationary-phase Leishmania amazonensis MHOM/BR/75/LTB0016 promastigotes infected in human THP1-derived macrophages assessed as fractional inhibitory concentration at test compound to miltefosine ratio of 3:2 by serial dilution based light microscopic method; format: functional
Procedure, shortened: (§1)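 In the infected THP-1 macrophage fixed-ratio assay, FIC and ∑FIC came from each ratio's EC50 by the modified fixed-ratio isobologram method. Mean ∑FIC was the average of the ∑FICs and was used to classify the interaction; isobolograms were plotted from each ratio's FIC values.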

[3] = test system: Leishmania amazonensis; test: Antileishmanial activity against stationary-phase Leishmania amazonensis MHOM/BR/75/LTB0016 promastigotes infected in Balb/c mouse assessed as reduction in lesion size at 2 mg/kg, po administered once daily via orogastric tube starting from 7 days post infection for 32 days measured twice weekly during compound dosing by caliper method; format: functional, organism-based
Procedure, shortened: (§2)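 Female BALB/c mice, 10−12 weeks, were infected intradermally in the right ear with 2 × 10^6 stationary-phase promastigotes in 10 μL PBS. From day 7 post-infection, dosing was oral by orogastric tube once daily, seven times per week, until day 32. Compound in DMSO (1% v/v), miltefosine in PBS; controls got vehicle suspension with DMSO 0.2% v/v. Lesion size was read by dial caliper twice weekly; n = 5.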

[4] = test system: Leishmania amazonensis; test: Antileishmanial activity against stationary-phase Leishmania amazonensis MHOM/BR/75/LTB0016 promastigotes infected in human THP1-derived macrophages at test compound to miltefosine ratio of 3:2 by serial dilution based light microscopic method; format: functional, organism-based
[5] = test system: Mus musculus; test: Hepatotoxicity in Balb/c mouse infected with stationary-phase Leishmania amazonensis MHOM/BR/75/LTB0016 promastigotes assessed as serum AST level at 1 mg/kg, po administered once daily via orogastric tube for 32 days starting from 7 days post infection measured post last dose in presence of 4 mg/kg miltefosine (reference value: 161.1 +/- 20.99 U/L); format: toxicity, organism-based; conditions: in vivo
Procedure, shortened: (§3)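 Infected female BALB/c mice, dosed orally once daily from day 7 to day 32, had serum AST, ALT and creatinine measured by dry chemistry technology at the PDTIS-FIOCRUZ facility. Mean ± SE, n = 5.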

[6] = test system: Leishmania amazonensis; test: Antileishmanial activity against stationary-phase Leishmania amazonensis MHOM/BR/75/LTB0016 promastigotes infected in human THP1-derived macrophages at test compound to miltefosine ratio of 2:3 by serial dilution based light microscopic method; format: functional, organism-based
[7] = test system: Leishmania amazonensis; test: Antileishmanial activity against stationary-phase Leishmania amazonensis MHOM/BR/75/LTB0016 promastigotes infected in human THP1-derived macrophages at test compound to miltefosine ratio of 1:4 by serial dilution based light microscopic method; format: functional, organism-based
[8] = test system: Mus musculus; test: Renal toxicity in Balb/c mouse infected with stationary-phase Leishmania amazonensis MHOM/BR/75/LTB0016 promastigotes assessed as serum creatinine level at 2 mg/kg, po administered once daily via orogastric tube for 32 days starting from 7 days post infection measured post last dose (reference value: 0.61 +/- 0.06 mg/dl); format: organism-based; conditions: in vivo; procedure, shortened: as §3
[9] = test system: Mus musculus; test: Hepatotoxicity in Balb/c mouse infected with stationary-phase Leishmania amazonensis MHOM/BR/75/LTB0016 promastigotes assessed as serum AST level at 2 mg/kg, po administered once daily via orogastric tube for 32 days starting from 7 days post infection measured post last dose (reference value: 161.1 +/- 20.99 U/L); format: toxicity, organism-based; conditions: in vivo; procedure, shortened: as §3
[10] = test system: Leishmania amazonensis; test: Antileishmanial activity against stationary-phase Leishmania amazonensis MHOM/BR/75/LTB0016 promastigotes infected in human THP1-derived macrophages by serial dilution based light microscopic method; format: functional, organism-based
[11] = test system: Mus musculus; test: Hepatotoxicity in Balb/c mouse infected with stationary-phase Leishmania amazonensis MHOM/BR/75/LTB0016 promastigotes assessed as serum ALT level at 2 mg/kg, po administered once daily via orogastric tube for 32 days starting from 7 days post infection measured post last dose (reference value: 88.41 +/- 8.77 U/L); format: toxicity, organism-based; conditions: in vivo; procedure, shortened: as §3
[12] = test system: Leishmania amazonensis; test: Synergistic antileishmanial activity against stationary-phase Leishmania amazonensis MHOM/BR/75/LTB0016 promastigotes infected in Balb/c mouse assessed as reduction in parasite load at 1 mg/kg, po administered once daily via orogastric tube starting from 7 days post infection for 32 days in presence of 4 mg/kg miltefosine by dilution method relative to control; format: functional; set-up: scale not given: the % may be the effect or the level left
Procedure, shortened: (§4)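 Ear infection and daily oral dosing were as for the lesion study in female BALB/c mice, ending at euthanasia on day 32. Infected ears were excised, weighed, minced in Schneider's medium with 10% FCS and serially diluted. Viable parasites per ear were estimated from the highest dilution still growing promastigotes after 7 days at 26 °C. Mean ± SE, n = 5 ears.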

[13] = test system: Leishmania amazonensis; test: Antileishmanial activity against stationary-phase Leishmania amazonensis MHOM/BR/75/LTB0016 promastigotes infected in Balb/c mouse assessed as reduction in parasite load at 2 mg/kg, po administered once daily via orogastric tube starting from 7 days post infection for 32 days by dilution method; format: functional, organism-based; procedure, shortened: as §4
[14] = test system: Leishmania amazonensis; test: Synergistic antileishmanial activity against stationary-phase Leishmania amazonensis MHOM/BR/75/LTB0016 promastigotes infected in human THP1-derived macrophages assessed as fractional inhibitory concentration at test compound to miltefosine ratio of 4:1 by serial dilution based light microscopic method; format: functional; procedure, shortened: as §1
[15] = test system: Mus musculus; test: Renal toxicity in Balb/c mouse infected with stationary-phase Leishmania amazonensis MHOM/BR/75/LTB0016 promastigotes assessed as serum creatinine level at 1 mg/kg, po administered once daily via orogastric tube for 32 days starting from 7 days post infection measured post last dose in presence of 4 mg/kg miltefosine (reference value: 0.61 +/- 0.06 mg/dl); format: organism-based; conditions: in vivo; procedure, shortened: as §3
[16] = test system: Leishmania amazonensis; test: Synergistic antileishmanial activity against stationary-phase Leishmania amazonensis MHOM/BR/75/LTB0016 promastigotes infected in Balb/c mouse assessed as reduction in lesion size at 1 mg/kg, po administered once daily via orogastric tube starting from 7 days post infection for 32 days measured twice weekly during compound dosing in presence of 4 mg/kg miltefosine by caliper method relative to control; format: functional; set-up: scale not given: the % may be the effect or the level left; procedure, shortened: as §2
[17] = test system: Mus musculus; test: Hepatotoxicity in Balb/c mouse infected with stationary-phase Leishmania amazonensis MHOM/BR/75/LTB0016 promastigotes assessed as serum ALT level at 1 mg/kg, po administered once daily via orogastric tube for 32 days starting from 7 days post infection measured post last dose in presence of 4 mg/kg miltefosine (reference value: 88.41 +/- 8.77 U/L); format: toxicity, organism-based; conditions: in vivo; procedure, shortened: as §3
[18] = test system: Leishmania amazonensis; test: Synergistic antileishmanial activity against stationary-phase Leishmania amazonensis MHOM/BR/75/LTB0016 promastigotes infected in human THP1-derived macrophages assessed as fractional inhibitory concentration at test compound to miltefosine ratio of 1:4 by serial dilution based light microscopic method; format: functional; procedure, shortened: as §1
[19] = test system: Leishmania amazonensis; test: Synergistic antileishmanial activity against stationary-phase Leishmania amazonensis MHOM/BR/75/LTB0016 promastigotes infected in human THP1-derived macrophages assessed as fractional inhibitory concentration at test compound to miltefosine ratio of 2:3 by serial dilution based light microscopic method; format: functional; procedure, shortened: as §1
[20] = test system: Leishmania amazonensis; test: Synergistic antileishmanial activity against stationary-phase Leishmania amazonensis MHOM/BR/75/LTB0016 promastigotes infected in human THP1-derived macrophages assessed as fractional inhibitory concentration at apigenin to test compound ratio of 1:4 by serial dilution based light microscopic method; format: functional; procedure, shortened: as §1
[21] = test system: Mus musculus; test: Hepatotoxicity in Balb/c mouse infected with stationary-phase Leishmania amazonensis MHOM/BR/75/LTB0016 promastigotes assessed as serum AST level at 8 mg/kg, po administered once daily via orogastric tube for 32 days starting from 7 days post infection measured post last dose (reference value: 161.1 +/- 20.99 U/L); format: toxicity, organism-based; conditions: in vivo; procedure, shortened: as §3
[22] = test system: Leishmania amazonensis; test: Synergistic antileishmanial activity against stationary-phase Leishmania amazonensis MHOM/BR/75/LTB0016 promastigotes infected in human THP1-derived macrophages assessed as fractional inhibitory concentration at apigenin to test compound ratio of 4:1 by serial dilution based light microscopic method; format: functional; procedure, shortened: as §1
[23] = test system: Leishmania amazonensis; test: Antileishmanial activity against stationary-phase Leishmania amazonensis MHOM/BR/75/LTB0016 promastigotes infected in Balb/c mouse assessed as reduction in lesion size at 8 mg/kg, po administered once daily via orogastric tube starting from 7 days post infection for 32 days measured twice weekly during compound dosing by caliper method; format: functional, organism-based; procedure, shortened: as §2
[24] = test system: Leishmania amazonensis; test: Antileishmanial activity against stationary-phase Leishmania amazonensis MHOM/BR/75/LTB0016 promastigotes infected in human THP1-derived macrophages at apigenin to test compound ratio of 4:1 by serial dilution based light microscopic method; format: functional, organism-based
[25] = test system: Leishmania amazonensis; test: Antileishmanial activity against stationary-phase Leishmania amazonensis MHOM/BR/75/LTB0016 promastigotes infected in human THP1-derived macrophages at apigenin to test compound ratio of 3:2 by serial dilution based light microscopic method; format: functional, organism-based
[26] = test system: Mus musculus; test: Renal toxicity in Balb/c mouse infected with stationary-phase Leishmania amazonensis MHOM/BR/75/LTB0016 promastigotes assessed as serum creatinine level at 8 mg/kg, po administered once daily via orogastric tube for 32 days starting from 7 days post infection measured post last dose (reference value: 0.61 +/- 0.06 mg/dl); format: organism-based; conditions: in vivo; procedure, shortened: as §3
[27] = test system: Leishmania amazonensis; test: Synergistic antileishmanial activity against stationary-phase Leishmania amazonensis MHOM/BR/75/LTB0016 promastigotes infected in human THP1-derived macrophages assessed as fractional inhibitory concentration at apigenin to test compound ratio of 3:2 by serial dilution based light microscopic method; format: functional; procedure, shortened: as §1
[28] = test system: Mus musculus; test: Hepatotoxicity in Balb/c mouse infected with stationary-phase Leishmania amazonensis MHOM/BR/75/LTB0016 promastigotes assessed as serum ALT level at 8 mg/kg, po administered once daily via orogastric tube for 32 days starting from 7 days post infection measured post last dose (reference value: 88.41 +/- 8.77 U/L); format: toxicity, organism-based; conditions: in vivo; procedure, shortened: as §3
[29] = test system: Leishmania amazonensis; test: Synergistic antileishmanial activity against stationary-phase Leishmania amazonensis MHOM/BR/75/LTB0016 promastigotes infected in human THP1-derived macrophages assessed as fractional inhibitory concentration at apigenin to test compound ratio of 2:3 by serial dilution based light microscopic method; format: functional; procedure, shortened: as §1
[30] = test system: Leishmania amazonensis; test: Antileishmanial activity against stationary-phase Leishmania amazonensis MHOM/BR/75/LTB0016 promastigotes infected in human THP1-derived macrophages at apigenin to test compound ratio of 1:4 by serial dilution based light microscopic method; format: functional, organism-based
[31] = test system: Leishmania amazonensis; test: Antileishmanial activity against stationary-phase Leishmania amazonensis MHOM/BR/75/LTB0016 promastigotes infected in human THP1-derived macrophages at apigenin to test compound ratio of 2:3 by serial dilution based light microscopic method; format: functional, organism-based
[32] = test system: Leishmania amazonensis; test: Antileishmanial activity against stationary-phase Leishmania amazonensis MHOM/BR/75/LTB0016 promastigotes infected in Balb/c mouse assessed as reduction in parasite load at 8 mg/kg, po administered once daily via orogastric tube starting from 7 days post infection for 32 days by dilution method; format: functional, organism-based; procedure, shortened: as §4

O=c1cc(-c2ccc(O)cc2)oc2cc(O)cc(O)c12 [APIGENIN]
EC50 [1]: 2990 nM
FIC50 [2]: 0.37
Activity [3]: Active
EC50 [4]: 1430 nM
Activity [5]: 115.1 U/L
EC50 [6]: 730 nM
EC50 [7]: 160 nM
Activity [8]: 0.63 mg/dL
Activity [9]: 100.5 U/L
EC50 [10]: 3850 nM
Activity [11]: 43.21 U/L
Activity [12]: 95%
Activity [13]: Active
FIC50 [14]: 0.77
Activity [15]: 0.69 mg/dL
Activity [16]: 75%
Activity [17]: 53.55 U/L
FIC50 [18]: 0.04
FIC50 [19]: 0.18

CCCCCCCCCCCCCCCCOP(=O)([O-])OCC[N+](C)(C)C [MILTEFOSINE]
FIC50 [20]: 1.5
Activity [21]: 271.1 U/L
FIC50 [22]: 0.58
Activity [23]: Active
EC50 [24]: 440 nM
EC50 [25]: 730 nM
Activity [26]: 0.66 mg/dL
FIC50 [27]: 0.96
EC50 [10]: 750 nM
Activity [28]: 61.14 U/L
FIC50 [29]: 2.03
EC50 [30]: 1130 nM
EC50 [31]: 1530 nM
Activity [32]: Active
